NSD2 inh: blocks human histone methyltransferase NSD2; O96028; NSD2 peptide methylation, AlphaScreen, 120 min; inhibition, % at 12.5 µM; actives 0.54% (n = 310,000); AID 743445; in the data active = inhibition above about 50%
TDP2 absorb: TDP2 (human) inhibition, absorbance primary screen; O95551; recombinant TDP2, T5PNP hydrolysis, p-nitrophenol absorbance 415 nm; inhibition, % at 12.8 µM; actives 0.34% (n = 370,000); AID 720702;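 active = inhibition above the mean of all tested compounds plus 3 SD, set per campaign, cut at about 25% in these data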;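 also: 0% = DMSO with enzyme and 100% = buffer with substrate but no TDP2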
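System – recombinant human TDP2 · Amount – 120 nM TDP2 per well · Buffer or medium – Mg2+-containing Tris-HCl buffer, pH 7.5 · Reagent – T5PNP substrate, 5 mM · Dosing – 12.8 µM single point, 1% DMSO · Incubation – 2 h at 37 °C · Measured by – epi absorbance · Read-out basis – percent inhibition · Benchmarks – high control without enzyme, low control DMSO plus TDP2 · Repeats – singlicate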
MBD2 inh: blocks human MBD2 binding to methylated DNA. TR-FRET, MBD2 binding to methylated oligonucleotide. inhibition, % at 4.4 µM. actives 0.31% (n = 370,000). AID 686964; in the data active = inhibition above about 13%
Casp6 inh: caspase-6 (human) enzyme inhibition; purified caspase-6, Z-VEID-R110 cleavage fluorescence; P55212; inhibition, % at 12.5 µM; actives 0.53% (n = 350,000);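 active = mean inhibition across replicates at least about 35%, with every replicate also reaching that limit, limit read from the data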;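 also: 0% = median of neutral control wells and 100% = no fluorescence left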
LEDGF integ inh: blocks HIV-1 LEDGF/p75-dependent DNA integration; TR-FRET IN-LEDGF/p75 DNA integration, Eu/Cy5; inhibition, % at 3.7 µM; actives 0.64% (n = 370,000); AID 743269;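 active = inhibition above the screen-wide mean plus 3 SD, cut at about 13% in these data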;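 also: signal is the Cy5 over europium emission ratio at 671 and 618 nm; 0% = plate median of compound wells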
UHRF1 binding: human UHRF1 methylated DNA binding inhibitors. AID 687016. actives 0.75% (n = 370,000). inhibition, % at 4.4 µM. Q96T88. UHRF1 binding to methylated oligo, TR-FRET;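 also: UHRF1 SRA domain binding a hemimethylated CpG hairpin DNA probe; 0% = median of test compound wells and 100% = reference inhibitor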
UHRF1 DNA bind: inhibits human UHRF1 binding to methylated oligonucleotide, MBD2 counter-screen; inhibition, % at 4.4 µM; actives 25% (n = 1,000); AID 720530; shares compounds with MBD2 inh; TR-FRET;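 also: UHRF1 SRA domain binding a labeled hemimethylated CpG hairpin DNA; 0% = vehicle only and 100% = reference inhibitor with vehicle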
MBD2 DBD conf: MBD2-DBD methyl-DNA binding inhibition, TR-FRET confirmation; shares compounds with MBD2 inh; TR-FRET MBD2-DBD binding to methylated oligonucleotide; inhibition, % at 4.4 µM; actives 26% (n = 1,000); AID 720531; in the data active = inhibition above about 14%
Numbers without * were called inactive; · = no result shown. Sampled rows, rich in hits. Any-hit rate of the full collection: about 1.9%. Rule as the data show it, unless noted: active = inhibition above about 21%; inactive = the rest.

SMILES	NSD2 inh	TDP2 absorb	MBD2 inh	Casp6 inh	LEDGF integ inh	UHRF1 binding	UHRF1 DNA bind	MBD2 DBD conf
O=C(COC(=O)C1CC1)NC(=O)c1ccccc1	-4	-22	16*	7	7	23*	6	2
COc1ccc(OC)c(S(=O)(=O)Nc2cccc3ccccc23)c1	-1	1	0	2	0	-3	·	·
C[C@H](CO)N1C[C@H](C)[C@H](CN(C)Cc2cccc(F)c2)Oc2ncc(-c3ccccc3F)cc2C1=O	·	·	·	0	·	·	·	·
COc1ccccc1CCNC(=O)CSc1nc(=O)[nH]c2c1CCC2	-1	2	23*	3	-3	0	4	4
CCCCCCSc1ccc([C@H]2N[C@@](Cc3ccccc3)(C(=O)OC)[C@H]3C(=O)N(C)C(=O)[C@@H]23)cc1	·	21	14*	1	8	20	7	2
CCCCS(=O)(=O)N1CCC(C(=O)Oc2ccccc2OC)CC1	-1	1	4	-2	2	2	·	·
COc1ccc(/C=C\c2nc(O)c([N+](=O)[O-])c(=O)[nH]2)cc1O	-1	1	39*	29	1	-5	12	-2
CCc1nc2c(OCc3cccc(OC)c3)cccn2c1N(C)C(=O)c1ccccc1F	10	-2	26*	0	-2	-2	3	1
C[C@H](CO)N1C[C@H](C)[C@H](CN(C)C(=O)NC2CCCCC2)Oc2c(NC(=O)c3ccncc3)cccc2C1=O	·	·	·	-1	·	·	·	·
CCC(=O)N(C)C[C@H]1Oc2ncc(C#Cc3ccccc3OC)cc2C(=O)N([C@@H](C)CO)C[C@H]1C	·	·	·	-2	·	·	·	·
Cc1cc(C)c2c(N)c3cccc(C)c3nc2n1	9	4	25*	-2	-4	29*	38*	41*
COc1ccc(-n2nc(C(=O)NCc3ccco3)c3ccccc3c2=O)cc1	-2	9	4	1	-1	1	·	·
COc1ccc(-c2cc(-c3ccccc3)nc3ncnn23)cc1	·	-6	3	5	1	0	·	·
O=C(NC1CCC1)c1ccc(C#Cc2cccc(F)c2)nc1	·	3	17*	·	7	17	14	10
CC(C)(C)NC(=O)NC(=O)CSc1nnc(COc2ccccc2Cl)o1	0	-14	21*	·	3	31*	10	3
Cc1nc(CC(=O)NNS(=O)(=O)c2ccc3ccccc3c2)cs1	6	1	4	·	1	1	·	·
C[C@H]1CCCCO[C@@H](CN(C)Cc2ccc3c(c2)OCO3)[C@@H](C)CN([C@@H](C)CO)C(=O)c2cc(NC(=O)Nc3ccc4c(c3)OCO4)ccc2O1	·	·	·	0	·	·	·	·
CCS(=O)(=O)C1=NN2C(=N)/C(=C\c3ccc(OC(=O)c4ccco4)c(Br)c3)C(=O)N=C2S1	20	·	·	·	·	·	·	·
CC(=O)C1=C(O)C(=O)N(c2ccc(O)cc2)C1c1ccccc1 (stereo not drawn)	1	8	22*	8	-8	-2	6	1
C[C@@H]1CN([C@H](C)CO)C(=O)c2c(c3ccccc3n2C)-c2ccccc2CO[C@@H]1CN(C)S(=O)(=O)Cc1ccccc1	·	·	·	-1	·	·	·	·
NS(=O)(=O)c1ccc(CCNC(=O)CCS(=O)(=O)c2ccc(Br)cc2)cc1	0	8	17*	79*	0	29*	44*	30*
Cc1ccc(S(=O)(=O)N[C@@H]2CC[C@H](CCNC(=O)C3CCC3)O[C@H]2CO)cc1	·	·	·	0	·	·	·	·
CC(C)c1cn(CC[C@H]2CC[C@@H](NS(=O)(=O)c3ccc(Cl)cc3)[C@H](CO)O2)nn1	·	·	·	0	·	·	·	·
COc1ccc(CNC(=O)c2cccc3c2C(=O)N(CC2CCCO2)C3)cc1 (stereo not drawn)	·	-11	32*	0	8	3	6	3
CN(C)CCN1CCN(C2CN(Cc3cn(Cc4cccc(C(F)(F)F)c4)nn3)S(=O)(=O)C2)CC1 (stereo not drawn)	·	8	11	-88	8	18	·	·
SMILES	NSD2 inh	TDP2 absorb	MBD2 inh	Casp6 inh	LEDGF integ inh	UHRF1 binding	UHRF1 DNA bind	MBD2 DBD conf
NS(=O)(=O)c1ccc(NC(CNS(=O)(=O)c2ccccc2)c2ccccc2)cc1 (stereo not drawn)	1	3	14*	-1	2	19	3	1
N#C/C(=C/c1cccc(O)c1)C(=O)NCc1ccc(Cl)cc1	-5	-16	2	-1	5	4	·	·
CC1CCC(NCc2ccco2)CC1 (stereo not drawn)	0	-4	18*	·	1	2	0	6
COc1ccc(S(=O)(=O)N(C)C[C@H]2OCCCC[C@H](C)Oc3ccc(NS(=O)(=O)c4ccccc4)cc3C(=O)N([C@@H](C)CO)C[C@H]2C)cc1	·	·	·	0	·	·	·	·
C[C@H](CO)N1C[C@H](C)[C@H](CN(C)CC2CCCCC2)OCCCC[C@H](C)Oc2ccc(NC(=O)C3CCCCC3)cc2C1=O	·	·	·	-2	·	·	·	·
NC(=O)c1ccc(NC(=O)COC(=O)/C=C/c2ccc(Br)o2)cc1	0	-1	27*	80*	22*	53*	34*	22*
C[C@@H](NC(=O)C[C@@H]1CC[C@H]2[C@@H](COC[C@H](O)CN2C(=O)Nc2cccc(F)c2)O1)c1ccccc1	·	·	·	-1	·	·	·	·
O=[N+]([O-])c1cc(CN2CCN(c3cccc(C(F)(F)F)c3)CC2)c2cccnc2c1O	20	-2	-8	69*	9	-7	·	·
C[C@H](CO)N1C[C@H](C)[C@H](CN(C)Cc2ccc(-c3ccccc3)cc2)Oc2ccc(NC(=O)NC3CCCCC3)cc2C1=O	·	·	·	2	·	·	·	·
CNC[C@@H]1Oc2ccc(NC(=O)Cc3cn(C)c4ccccc34)cc2C(=O)N([C@@H](C)CO)C[C@H]1C	·	·	·	-4	·	·	·	·
O=C1c2ccccc2-c2cccnc21	·	-13	16*	-1	2	-11	2	-5
O=C1CN=C(Nc2ccccc2)N1Cc1cccs1	-3	-1	35*	·	2	-1	3	2
Cc1ccc(N2CCN(CCCCN3C(=O)C4CCCN4C3=O)CC2)cc1 (stereo not drawn)	39	8	-1	·	-2	2	·	·
O=C(CNC(=O)/C=C/c1ccco1)N=Nc1c(O)[nH]c2ccccc12	8	4	30*	26	34*	53*	65*	51*
C=CCn1c(SCC(N)=O)nc2scc(-c3ccc(C)o3)c2c1=O	5	-14	14*	0	-5	10	2	0

Compound activity deposited in PubChem by several laboratories.
